# Assay: Toxicity liver stage against HepG2, at 10uM
# Format: cell-based
# Parameters: test concentration 10 uM, cell line HepG2-A16-CD81EGFP
# Details: human, HepG2-A16-CD81EGFP cells; read-out: INHIBITION
# Outline: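 Uninfected HepG2-A16-CD81EGFP cells, 3 × 10^3 per well, 1536-well, plated on prespotted compound at 10 μM final, parasite-free screening media added to match infected plates; puromycin 10 μM positive, DMSO 0.5% negative; run in parallel with 48 h PbLuc assay at 37 °C, 5% CO2; viability by CellTiter-Glo luminescence, normalized to controls.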
row,SMILES,cytotoxicity at 10 µM
1,Cc1cccc2c1nc1n2[C@@H](CNC(=O)Cc2ccccc2)COC1,-5.12%
2,COCCN1C[C@H]2CN(C(=O)NC(C)C)CCN2C1=O,2.6%
3,COC(=O)c1cccc2nc([C@H]3CCN(Cc4ccccc4C)C3)oc12,8.36%
4,COc1ccc(-c2nc(C#N)c(N(C)C)o2)cc1OC,-4.91%
5,CSCC(C)(O)CNS(=O)(=O)c1cccc(Cl)c1 (configuration not stated),-0.396%
6,O=S(=O)(NCC1(O)CCOc2ccccc21)c1ccccc1Br (configuration not stated),8.45%
7,Cn1nc(CNC(=O)C2CCC2)cc1C1CC1,-4.31%
8,O=C(Cc1ccc(F)cc1)N1C[C@H]2CCN[C@H]2C1,2.26%
9,O=C(CC1CC1)N1CCC2(CC1)CN(CCn1cccn1)C(=O)CO2,1.75%
10,COC[C@H]1CC[C@H]2[C@H](CCN2S(=O)(=O)Cc2ccccc2)O1,8.25%
11,Cc1ncnc2c1CCN(C(=O)c1ccsc1)CC2,-0.443%
12,CCN(CC)CC1CN(Cc2ccco2)Cc2nccn2C1 (configuration not stated),-139%
13,COc1cccc(C(=O)N2CCc3ncnc(C)c3CC2)c1,-12.6%
14,CCn1cc(Br)c(C(=O)NCc2ccc(F)cc2)n1,-3.01%
15,Cc1cc2[nH]c(O)nc2cc1NCc1ccccc1,16%
16,Cc1cc(C(=O)N(C)Cc2cccs2)nc(N2CCCC2)n1,7.85%
17,CCN(CC)C(=O)c1nnn(Cc2ccccc2)c1OC,10.3%
18,CNc1nc(C)c(C(=O)NCC(C)(C)N2CCCCC2)s1,2.79%
19,CC(C)c1[nH]c2ncccc2c1CN1CCN(S(=O)(=O)N(C)C)CC1,3.33%
20,CN(C)S(=O)(=O)N1CCC(c2ccncc2)CC1,-27.6%
21,c1ccc(N2CCOC(Cc3cccnc3)C2)cc1 (configuration not stated),-26.3%
22,COc1cccc(C(C)N2CCN(S(=O)(=O)c3ccccc3)CC2)c1 (configuration not stated),5.11%
23,Cc1ccc(F)cc1C(=O)NCc1ccc(C(=O)O)o1,-10.1%

row,SMILES,cytotoxicity at 10 µM
1,O=C(NCCO)Nc1ccc(Br)c(F)c1,1.92%
2,CC(C)(C)OC(=O)N1CCCCC(NC(=O)CCc2cccnc2)C1 (configuration not stated),17.5%
3,N#Cc1cc(S(N)(=O)=O)ccc1N1CCN(c2ccccc2)CC1,-3.54%
4,COc1cc(CO)ccc1OCc1nc(C2CC2)no1,6.37%
5,OCc1cccc(CNCc2cccc3c2OCCO3)c1,4.25%
6,CNC(=O)NC(=O)CN1CCc2c(Br)ccc(F)c2C1,-9.3%
7,COC(=O)C1CCN(C(=O)Cn2ccc(-c3ccccc3)n2)CC1,-1.22%
8,Cn1ccc(N2CCCC(NC(=O)c3ccc(Cl)o3)C2=O)n1 (configuration not stated),-2.51%
9,O=C(NS(=O)(=O)c1ccc(F)c(F)c1)c1cscn1,-5.64%
10,O=C(NC1CCc2cc(Cl)ccc21)C1CCN(C(=O)C2CC2)CC1 (configuration not stated),-1.43%
11,Cc1nc(CN2CCCN(CCCc3ccccc3)CC2)no1,11.3%
12,Cc1nc(CN2CCN(CCCc3nc4ccccc4o3)CC2)no1,9.13%
13,Cc1noc(C(C)N(C)Cc2ccco2)n1 (configuration not stated),6.6%
14,CC(C)N(CCNC(=O)N1CCCC(N(C)C)C1)C1CC1 (configuration not stated),-0.211%
15,Cc1ccc(NS(=O)(=O)c2ccc(C#N)cc2)c(CN(C)C)c1,-8.51%
16,COc1ccc(Oc2ccc(CNC(=O)C3CCS(=O)(=O)C3)cn2)cc1 (configuration not stated),-2.22%
17,CC(C)N(C)S(=O)(=O)N(C)Cc1cnn(Cc2ccccc2)c1,7.01%
18,CC(=O)c1cccc(NC(=O)NCCCc2nc(C(C)C)no2)c1,2.16%
19,CC(=O)NCCC(=O)NCCCOc1c(C)cccc1C,-4.81%
20,CN(C)c1nccc(CNC(=O)NC(C)(C)C)n1,-7.36%
21,CC(=O)Nc1ccc(CN2CCOC2=O)cc1,-6.24%
22,CCSc1cc(C(=O)NCCC(=O)N(C)C)ccn1,-5.41%
23,CC(C)c1nnc2n1CCN(c1nn3cc(C(C)(C)C)nc3s1)C2,7.44%

row,SMILES,cytotoxicity at 10 µM
1,Cc1cccc(NCC(=O)Nc2cc(F)ccc2F)c1C(N)=O,7.53%
2,CCN(C(c1cccnc1)c1ccc(F)c(F)c1)S(C)(=O)=O (configuration not stated),-0.69%
3,Cc1cc(N2CCCC2Cn2nc(C)cc2C)n2ncnc2n1 (configuration not stated),-2.74%
4,CCS(=O)(=O)N1CCC(CSc2ccccc2)C1 (configuration not stated),2.42%
5,Cc1cnn(CC2CCCCN2c2ncnc3ccccc23)c1 (configuration not stated),8.24%
6,Brc1ccc(C2(CNCc3cc[nH]c3)CCOCC2)cc1,9.17%
7,CNC(=O)C1CN(Cc2ccc(C#N)cc2F)c2ccccc2O1 (configuration not stated),9.44%
8,Cc1nsc(N2CCCN(c3ccc(C#N)cn3)CC2)n1,-1.32%
9,CN(Cc1ccccc1O)C(=O)Nc1cc(F)cc(N2CCCC2)c1,7.93%
10,COCC(C)(NC(=O)c1cc(Cl)c(-n2cccc2)cc1OC)C(N)=O (configuration not stated),-4.15%
11,Fc1cccc2[nH]c(CN3CCn4c(nnc4C4CC4)C3)nc12,-5.07%
12,CC(NC(=O)N1CCN(c2cccs2)CC1)c1ccc(C#N)cc1 (configuration not stated),11.4%
13,O=C(NCC1CCCOC1)c1ccc(-c2cccs2)[nH]c1=O (configuration not stated),-3.67%
14,Cc1cnc(CN(Cc2ccccc2)CC(O)c2cccs2)cn1 (configuration not stated),-15.4%
15,CC(=O)N1CCC(C(=O)NCCN2CCCCC2)CC1,-5.04%
16,NS(=O)(=O)CCNC(=O)c1ccc(-c2ccc(F)cc2)cc1F,-3.62%
17,Cc1nc(CCNC(=O)NC2CCN(c3ncccn3)CC2)cs1,-11.8%
18,Cc1nc(N(C)C)ncc1C(=O)NCCc1csc(-c2cnccn2)n1,-5%
19,O=C(CNc1cc(-c2ccccc2)nc2ccnn12)NC1CC1,-10.5%
20,CCn1nc(CC(C)C)cc1C(=O)N1CC(N2CCCCC2C)C1 (configuration not stated),-12.4%
21,CCn1nccc1C(=O)N1CCCCC1CCc1ccc(O)cc1 (configuration not stated),2.62%
22,Cc1noc(C)c1CCCNC(=O)C1CCN(C(C)C)CC1,-7.01%
23,Cc1cccc(SC2CCN(C(=O)CCNS(C)(=O)=O)CC2)c1,1.2%

row,SMILES,cytotoxicity at 10 µM
1,O=C(CCc1cc2n(n1)CCCNC2)N1CCN(C2CCCC2)C(=O)C1,2.68%
2,Cc1ccc(CN2CCNC(=O)C2CC(=O)NCc2n[nH]c(C)n2)cc1 (configuration not stated),-3.83%
3,COc1cc(N2C[C@@H](C)[C@](O)(C3CC3)C2)ncn1,-0.714%
4,Cc1noc(-c2ccc(N3CCCC(C(=O)c4nccn4C)C3)nc2)n1 (configuration not stated),-6.58%
5,CN1CC2(CCCN(Cc3cccc(CCN)c3)C2)OC1=O (configuration not stated),20%
6,COc1ccccc1CNC(=O)CN(C)C(C)c1ccncn1 (configuration not stated),-4.73%
7,CC(C)(O)CCc1ccc(C(=O)NCC2CCCOC2)cc1 (configuration not stated),0.445%
8,COc1ccc(N2CCN(C(=O)CCCc3cn[nH]c3)CC2=O)cc1,-9.9%
9,CCC(C)N(Cc1ccncc1)Cc1ccc(-n2cccn2)cc1 (configuration not stated),-48.3%
10,CCn1cc(CN2CCN(C)C3(CCC(=O)N(CC4CC4)CC3)C2)cn1 (configuration not stated),-0.764%
11,CCn1c(C2CCN(C(=O)c3cc(Cl)no3)CC2)nn(C)c1=O,-10.5%
12,COCCN(C)C[C@@H]1CN(c2cc(C)nc3ccccc23)C[C@@H]1CO,-1.92%
13,CC(C)Cn1cncc1CNC1CCSCC1,-4.11%
14,Cc1ccccc1C(C(=O)NCCSC(F)(F)F)N(C)C (configuration not stated),8.25%
15,O=C(NCc1ccco1)c1cc(N2CC[C@@H](O)C2)ccn1,-2.93%
16,CN(C)C(=O)N1CCN(Cc2ccccc2)[C@@H]2CS(=O)(=O)C[C@@H]21,-12.6%
17,CCn1c(CN2CCCC2)nnc1C1CCN(Cc2ccc(C)o2)CC1,-14.8%
18,COCCC(=O)N1CCC2(CC1)CC(c1ccccc1)CN(C)C2 (configuration not stated),-14.4%
19,CCOCC(O)CN1CCN(C(=O)c2cccc(OC)c2)CC1 (configuration not stated),-0.874%
20,CC(=O)N1CCCC(C(=O)NCCOc2cc(C)cc(C)c2)C1 (configuration not stated),-3.43%
21,CC(C)c1nc(CN2CCOC(Cn3cncn3)C2)cs1 (configuration not stated),-4.39%
22,CCS(=O)(=O)N1CCC(NC(=O)c2ccccc2O)CC1,-7.27%
23,CCn1cc(CN2CCCN(C(=O)c3sccc3OC)CC2)cn1,-5.68%

row,SMILES,cytotoxicity at 10 µM
1,CN1CCOC(CNC(=O)Cc2coc(-c3ccccc3)n2)C1 (configuration not stated),-25.1%
2,CN(Cc1ccc(N(C)C)cc1)C(=O)NCc1nnc2n1CCC2,-21%
3,Cc1ccc(-c2nc(CN3CCN(C(=O)C4CC4)CC3)cs2)o1,-12.6%
4,CS(=O)(=O)c1ccc(CNc2nccc(C(F)(F)F)n2)cc1,-23.2%
5,Cc1cnc(C(=O)Nc2cc(F)ccc2OCC2CCCO2)cn1 (configuration not stated),-4.83%
6,Cc1nc(C)c(C(=O)OCCNc2ncccc2C#N)s1,-7.32%
7,CNC(=O)[C@@H]1CN(C(=O)C2CCC2)C[C@H]1c1ccnc(N2CCCC2)n1,-3.21%
8,Cc1cccc(CN2C(=O)C[C@H]3[C@@H]2CCN3Cc2ccco2)n1,-1.39%
9,O=C(NCc1ccco1)[C@@]12CCO[C@@H]1CCN(Cc1ccccn1)C2,0.109%
10,Oc1cc(C2CCNCC2)nc(-c2ccsc2)n1,4.06%
11,Cc1cc(CN2CC[C@H]3C(=O)N(c4ccccc4)CCO[C@H]3C2)no1,-5.59%
12,Cc1cccc(CN2CCOCC3(CCN(C4CCOCC4)C3)C2)n1 (configuration not stated),-0.124%
13,Cc1ccoc1C(=O)N1C[C@@H]2COC[C@]2(COCc2cccnc2)C1,5.95%
14,COCCN1CC[C@@H](OC)[C@@H]1Cc1ccccc1,4.9%
15,CCS(=O)(=O)N1CC[C@@H]2[C@H](CC1)N(CC(C)C)CCS2(=O)=O,8.4%
16,CS(=O)(=O)N[C@@H]1CCO[C@]2(CCN(CC3CCOCC3)C2)C1,-132%
17,COc1ccc(C[C@H]2CNCC[C@@H]2OC)cc1,3.11%
18,c1cnc(N2CCOCC3(CN(Cc4nccs4)CCO3)C2)nc1 (configuration not stated),1.5%
19,CC(=O)c1cc(CN2C[C@@H]3CC[C@H]2CN(Cc2c(C)noc2C)C3)cs1,-1.43%
20,COCCN1C[C@@H]2CC[C@H]1CN(Cc1nc3ccccc3n1C)C2,-11.2%
